These results are taken from ChEMBL document CHEMBL1772965, “Analogues and derivatives of oncrasin-1, a novel inhibitor of the C-terminal domain of RNA polymerase II and their antitumor activities” (J Med Chem, 2011).

Series [1] in a line: Stability of compound at pH 9. To be noted: buffer. The class given is physicochemical.
Series [2] is described as follows: Cytotoxicity against human T29 cells assessed as cell viability after 3 days by sulforhodamine B assay. The class given is cell-based. To be noted: T29, 72 h. A digest of the protocol:
(§1)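 Monolayer cultures were grown in RPMI-1640 or DMEM with 10% heat-inactivated fetal calf serum and penicillin/streptomycin, at 37°C and 5% CO2. Cells were exposed for 3 days to compound from 10−4.5 M (31.6 μM) down to 10−8 M (10 nM), with 1% DMSO as the control. Viability was read by sulforhodamine B. IC50 was the dose halving surviving cells versus control, run in quadruplicate and repeated at least three times.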

Series [3] in a line: Cytotoxicity against mutant K-ras-transformed human T29Kt1 cells assessed as cell viability after 3 days by sulforhodamine B assay. The class given is functional, cell-based. To be noted: T29Kt1, 72 h. The gist of the method: as §1
The test system of a further series is NCI-H460. As to the kind of experiment: Cytotoxicity against human H460 cells assessed as cell viability after 3 days by sulforhodamine B assay. The format is functional, cell-based. To be noted: NCI-H460, 72 h. A digest of the protocol:
as §1

Series [4] is described as follows: Stability of compound at pH 7.4. As to conditions: buffer. The format is physicochemical.
Series [5] in a line: Stability of compound at pH 4. The class given is physicochemical. As to conditions: buffer.
A short description of series [6]: Stability of compound at pH 2. The class given is physicochemical. To be noted: buffer.
Series [7] is described as follows: Stability of compound at pH 6. The format is physicochemical. To be noted: buffer.

The IC50 is the concentration that gives 50% inhibition.

Take `OCc1cn(Cc2ccc(Cl)cc2)c2cc(F)ccc12`: the Stability entry is recorded as “Stable” in series [1]; “Stable” in series [4]; “Stable” in series [5]; “Unstable” in series [6]; “Stable” in series [7]. Moreover, the IC50 in series [2] was above 31600 nM; in series [3] it was 1000 nM; with NCI-H460 it was 450 nM.
On to `COc1ccc2c(c1)c(CO)cn2Cc1ccc(Cl)cc1`, for which the Stability result in series [1] is “Stable”; in series [4] it was “Stable”; in series [5] it was “Stable”; in series [6], “Unstable”; in series [7] it was “Stable”. For the same compound, the IC50 in series [2] is above 31600 nM; in series [3], 12500 nM; in the series with NCI-H460, 1510 nM.
`Cc1ccc(Cn2cc(CO)c3ccccc32)cc1`: the Stability result is given as “Stable” in series [1]; “Stable” in series [4]; “Stable” in series [5]; “Unstable” in series [6]; “Stable” in series [7]. Also, the IC50 in series [2] is above 31600 nM; in series [3], 150 nM; with NCI-H460, 31 nM.
Turning to `OCc1cn(Cc2ccc(C(F)(F)F)cc2)c2ccccc12`, the Stability result in series [1] is listed as “Stable”; in series [4] it was “Stable”; in series [5] it was “Stable”; in series [6], “Unstable”; in series [7], “Stable”. Further, the IC50 in series [2] was above 31600 nM; in series [3], 1250 nM; in the series with NCI-H460, 1250 nM.
As to `Cc1cccc(Cn2cc(CO)c3ccccc32)c1`, the Stability result in series [1] is “Stable”; in series [4], “Stable”; in series [5] it was “Stable”; in series [6], “Unstable”; in series [7], “Stable”. Besides, the figures for the IC50 (in series [2]; in series [3]; with NCI-H460) were above 31600 nM, 1000 nM and 31 nM, respectively.
As for `OCc1cn(Cc2cccc(I)c2)c2ccccc12`, the Stability entry in series [1] was “Stable”; in series [4] it was “Stable”; in series [5] it was “Stable”; in series [6], “Unstable”; in series [7] it was “Stable”. For the same compound, the 50% inhibitory concentration (IC50) was above 31600 nM in series [2], 20 nM in series [3] and 100 nM with NCI-H460.
Take `Cc1ccc(Cn2cc(CO)c3cc(F)ccc32)cc1`: the Stability result is “Stable” in series [1]; “Stable” in series [4]; “Stable” in series [5]; “Unstable” in series [6]; “Stable” in series [7]. The results for the IC50 (in series [2]; in series [3]; in the series on NCI-H460) were 11700 nM, 30 nM and 10 nM, respectively.
With `COc1ccc(Cn2cc(CO)c3ccccc32)cc1`, the Stability entry in series [1] is recorded as “Stable”; in series [4], “Stable”; in series [5], “Stable”; in series [6] it was “Unstable”; in series [7], “Stable”. Further, the IC50 in series [2] was above 31600 nM; in series [3] it was 63 nM; with NCI-H460 it was 79 nM.
On to `O=[N+]([O-])c1cccc(Cn2cc(CO)c3ccccc32)c1`, for which the Stability result in series [1] was “Stable”; in series [4], “Stable”; in series [5], “Stable”; in series [6] it was “Unstable”; in series [7], “Stable”. In addition, the IC50 in series [2] was above 31600 nM; in series [3] it was 390 nM; in the series with NCI-H460, 39 nM.
As to `OCc1cn(Cc2ccc(Cl)cc2Cl)c2ccccc12`, the Stability result in series [1] is “Stable”; in series [4] it was “Stable”; in series [5], “Stable”; in series [6], “Unstable”; in series [7], “Stable”. Moreover, the IC50 in series [2] was above 31600 nM; in series [3], 1580 nM; with NCI-H460, 79 nM.
On to `O=[N+]([O-])c1ccc(Cn2cc(CO)c3ccccc32)cc1`, for which the Stability result in series [1] is recorded as “Stable”; in series [4], “Stable”; in series [5], “Stable”; in series [6] it was “Unstable”; in series [7] it was “Stable”. The IC50 was above 31600 nM in series [2], 150 nM in series [3] and 79 nM in the series with NCI-H460.
For `OCc1cn(Cc2ccc(Br)c(Br)c2)c2ccccc12`, the Stability entry in series [1] is given as “Stable”; in series [4], “Stable”; in series [5], “Stable”; in series [6] it was “Unstable”; in series [7], “Stable”. The IC50 in series [2] was above 31600 nM; in series [3], 100 nM; in the series on NCI-H460, 50 nM.
For the compound `OCc1cn(Cc2ccc(Cl)cc2)c2ccc(Cl)cc12`, the Stability entry in series [1] is on record as “Stable”; in series [4] it was “Stable”; in series [5] it was “Stable”; in series [6], “Unstable”; in series [7], “Stable”. Besides, the IC50 was above 31600 nM in series [2], 13000 nM in series [3] and 5750 nM with NCI-H460.
Turning to `OCc1cn(Cc2ccc(Cl)c(Cl)c2)c2ccccc12`, the Stability entry is “Stable” in series [1]; “Stable” in series [4]; “Stable” in series [5]; “Unstable” in series [6]; “Stable” in series [7]. Further, the IC50 in series [2] is above 31600 nM; in series [3], 310 nM; in the series with NCI-H460 it was 31 nM.
Take `Cn1cc(CO)c2cc(F)ccc21`: the Stability result in series [1] was “Stable”; in series [4] it was “Stable”; in series [5], “Stable”; in series [6] it was “Unstable”; in series [7] it was “Stable”. Besides, the IC50 is above 31600 nM in series [2], 13800 nM in series [3] and 16900 nM in the series on NCI-H460.
`OCc1cn(Cc2ccc(Cl)cc2)c2ccc(F)cc12`: the Stability result in series [1] was “Stable”; in series [4], “Stable”; in series [5], “Stable”; in series [6], “Unstable”; in series [7], “Stable”. Also, the IC50 amounted to 8120 nM in series [2], 80 nM in series [3] and 30 nM in the series with NCI-H460.
In the case of `OCc1cn(Cc2ccccc2Cl)c2ccccc12`, the Stability entry in series [1] is recorded as “Stable”; in series [4] it was “Stable”; in series [5], “Stable”; in series [6], “Unstable”; in series [7], “Stable”. Besides, the values for the IC50 (in series [2]; in series [3]; in the series with NCI-H460) were above 31600 nM, 2510 nM and 100 nM, respectively.
For the compound `OCc1cn(Cc2cccc(C(F)(F)F)c2)c2ccccc12`, the Stability entry in series [1] is “Stable”; in series [4], “Stable”; in series [5], “Stable”; in series [6], “Unstable”; in series [7], “Stable”. Moreover, the results for the IC50 (in series [2]; in series [3]; in the series on NCI-H460) were above 31600 nM, 560 nM and 39 nM, respectively.
With `OCc1cn(Cc2ccc(F)cc2)c2ccccc12`, the Stability entry in series [1] is given as “Stable”; in series [4], “Stable”; in series [5] it was “Stable”; in series [6] it was “Unstable”; in series [7], “Stable”. For the same compound, the results for the IC50 (in series [2]; in series [3]; in the series on NCI-H460) were 17000 nM, 30 nM and 118 nM, respectively.
